In general, MIC refers to the lowest concentration found to suppress growth. The term IC50 denotes the concentration at which inhibition is half-maximal. What is called Vd is a proportionality between amount in the body and measured concentration, not a real space. Read a high Vd as wide distribution into tissue. For orientation: AUC(0-inf) means total exposure, with the tail of the curve extrapolated. Read a low AUC(0-inf) as less exposure.

In brackets after ≈: the same amount, converted by molar mass.

The values below come from ChEMBL document CHEMBL4342526, “Exploration of the Structural Space in 4(3H)-Quinazolinone Antibacterials” (J Med Chem, 2020).

The subject of data set [1] is Staphylococcus aureus. As to the kind of experiment: Antibacterial activity against Staphylococcus aureus ATCC 29213 measured after 16 to 20 hrs in presence of bovine serum albumin by microdilution method. Type of data set: functional. Summed up:
(§1)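 S. aureus ATCC29213 MIC was run by CLSI microdilution in cation-adjusted Mueller–Hinton broth plus 2% NaCl, with and without 0.5% bovine serum albumin. Compounds were two-fold serially diluted in triplicate, inoculum was 5 × 10^5 CFU/mL, and plates were incubated at 37 °C for 16–20 h. The endpoint was the lowest concentration with no visible growth.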
On the technique in general: Dilution methods test growth across graded concentrations, often in twofold steps.

Data set [2] relates to Staphylococcus aureus. As to the kind of experiment: Antibacterial activity against clindamycin/erythromycin/spectinomycin-resistant mec-positive Staphylococcus aureus NRS70 measured after 16 to 20 hrs by microdilution method. Type of data set: functional. Summed up: (§2)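 CLSI broth microdilution; two-fold serial compound dilutions in triplicate in cation-adjusted Mueller–Hinton broth with 2% NaCl, inoculum 5 × 10^5 CFU/mL; 37 °C for 16–20 h; MIC = lowest concentration with no visible growth.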

In a further data set the test system is HeLa. As to the kind of experiment: Cytotoxicity against human HeLa cells assessed as reduction in cell viability measured after 16 hrs by XTT assay. The format is cell-based. In a few lines: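 HeLa cells (ATCC CCL-2), run in triplicate. Viability was read by XTT, and IC50 was obtained by nonlinear regression.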
In general terms: Formazan colour is commonly taken as a measure of viable cells.

Data set [3] has as its system Staphylococcus aureus. As to the kind of experiment: Selectivity ratio of MIC for Staphylococcus aureus ATCC 29213 in presence of bovine serum albumin to MIC for Staphylococcus aureus ATCC 29213 in absence of bovine serum albumin. The format is functional. In a few lines: as §1
Data set [4] concerns Staphylococcus epidermidis. As to the kind of experiment: Antibacterial activity against Staphylococcus epidermidis ATCC 35547 measured after 16 to 20 hrs by microdilution method. The format is functional. Summed up:
as §2

Data set [5] relates to Staphylococcus haemolyticus. As to the kind of experiment: Antibacterial activity against Staphylococcus haemolyticus ATCC 29970 measured after 16 to 20 hrs by microdilution method. The format is functional. Summed up: (§3)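 CLSI broth microdilution: two-fold serial dilutions in triplicate in cation-adjusted Mueller–Hinton broth with 2% NaCl, inoculum 5 × 10^5 CFU/mL, incubated at 37 °C for 16–20 h. MIC is the lowest concentration preventing visible growth.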

A further data set deals with Streptococcus pneumoniae. As to the kind of experiment: Antibacterial activity against Streptococcus pneumoniae ATCC 49619 measured after 16 to 20 hrs by microdilution method. The format is functional. In a few lines:
as §3

In another data set the test system is Clostridioides difficile. As to the kind of experiment: Antibacterial activity against Clostridium difficile ATCC 43255 measured after 16 to 20 hrs by microdilution method. The format is functional.
Another data set relates to Bacillus cereus. As to the kind of experiment: Antibacterial activity against Bacillus cereus ATCC 13061 measured after 16 to 20 hrs by microdilution method. Type of data set: functional. In a few lines:
as §3

In the next data set the test system is Bacillus licheniformis. As to the kind of experiment: Antibacterial activity against Bacillus licheniformis ATCC 12759 measured after 16 to 20 hrs by microdilution method. The format is functional. Summed up: as §3
The next data set concerns Enterococcus faecalis. As to the kind of experiment: Antibacterial activity against Enterococcus faecalis ATCC 29212 measured after 16 to 20 hrs by microdilution method. The format is functional. Summed up: as §3
The nature of data set [6]: Selectivity index, ratio of IC50 for human HeLa cells to MIC for clindamycin/erythromycin/spectinomycin-resistant mec-positive Staphylococcus aureus NRS70. Type of data set: toxicity. In a few lines: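 HeLa cytotoxicity by XTT assay in triplicate, IC50 by nonlinear regression; ratio IC50 over broth microdilution MIC against NRS70.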
Data set [7] is described as follows: Elimination half life in ICR mouse at 10 mg/kg, iv by UV-UPLC analysis. The format is ADME, organism-based. The note with it: in vivo. In a few lines:
(§4)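 Female ICR mice, 6–8 weeks old, 20–25 g. Each received 50 μL by tail-vein injection (5 or 10 mg/kg) of a filter-sterilized 2 or 4 mg/mL solution in 20% DMSO/10% Tween-80/70% water. Terminal blood was collected and plasma harvested by centrifugation. Plasma was precipitated with acetonitrile containing internal standard, and the supernatant was analyzed by C18 UPLC with UV detection at 285 nm.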

Data set [8] in a line: Volume of distribution in ICR mouse at 10 mg/kg, iv by UV-UPLC analysis. Type of data set: ADME, organism-based. The note with it: in vivo. In a few lines:
as §4

Data set [9] is described as follows: AUC (0 to infinity) in ICR mouse at 10 mg/kg, po administered via gavage by UV-UPLC analysis. The following applies: in vivo. Also on record: dose 10 mg/kg, route oral, time infinity. The format is ADME, organism-based.
Data set [10] in a line: Elimination half life in ICR mouse at 10 mg/kg, po administered via gavage by UV-UPLC analysis. Type of data set: ADME, organism-based. The following applies: in vivo, read-out: beta t1/2 (converted).
The nature of data set [11]: Oral bioavailability in ICR mouse at 10 mg/kg administered via gavage by UV-UPLC analysis. The format is ADME, organism-based. The note with it: in vivo.
Data set [12] can be described thus: Clearance in ICR mouse at 10 mg/kg, iv by UV-UPLC analysis relative to hepatic blood flow. The format is ADME, organism-based. The note with it: in vivo. In a few lines: as §4
The nature of data set [13]: Time at which plasma concentration stays above in vitro MIC for clindamycin/erythromycin/spectinomycin-resistant mec-positive Staphylococcus aureus NRS70 in ICR mouse at 10 mg/kg, iv. The format is ADME, organism-based. The following applies: in vivo. In a few lines: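 Female ICR mice given single iv tail-vein dose (50 μL of 2 or 4 mg/mL in 20% DMSO/10% Tween-80/70% water); terminal blood at 5, 40 min, 2, 4, 8 h, n = 2 per time point; plasma acetonitrile-precipitated with internal standard, UPLC-UV 285 nm on C18; time above MIC read from concentration profile.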

The test system of data set [14] is Staphylococcus aureus. As to the kind of experiment: […] activity against clindamycin/erythromycin/spectinomycin-resistant mec-positive Staphylococcus aureus NRS70 incubated for 16 to 20 hrs followed by re-plating on agar plate. Type of data set: functional. The note with it: read-out: MBC99.9.
Data set [15] concerns Staphylococcus aureus. As to the kind of experiment: Bactericidal activity against methicillin resistant Staphylococcus aureus NRS70 infected in ICR mouse model of neutropenic thigh infection assessed as log reduction in bacterial count in thigh at 20 mg/kg, sc administered at 8 hrs interval for 3 times starting from 1 hr post infection and measured 24 hrs post infection. The format is functional. In a few lines:
(§5)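 Female ICR mice (6–8 weeks, 20–25 g) made neutropenic with cyclophosphamide 200 mg/kg ip at 4 and 1 days pre-infection; 0.1 mL NRS70 at 1 × 10^6 CFU/mL in brain heart infusion injected into right thigh; drug in 10% DMSO/90% water sc every 8 h ×3 from 1 h post-infection; thigh CFU counted at 24 h; n = 8/group; mean ± SEM, one-way ANOVA with Tukey test.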

Data set [16] concerns Staphylococcus aureus. As to the kind of experiment: Bactericidal activity against methicillin resistant Staphylococcus aureus NRS70 infected in ICR mouse model of neutropenic thigh infection assessed as log reduction in bacterial count in thigh at 40 mg/kg, sc administered at 8 hrs interval for 3 times starting from 1 hr post infection and measured 24 hrs post infection. The format is functional. Summed up: as §5

In data set [17] the test system is Staphylococcus aureus. As to the kind of experiment: Potentiation of piperacillin and tazobactam-induced bactericidal activity against methicillin resistant Staphylococcus aureus NRS70 infected in ICR mouse model of neutropenic thigh infection assessed as log reduction in bacterial count in thigh at 20 mg/kg, sc administered at 8 hrs interval for 3 times starting from 1 hr post infection and measured 24 hrs post infection. The format is functional. In a few lines:
(§6)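 Neutropenic ICR mouse thigh model as above (cyclophosphamide 200 mg/kg ip days −4 and −1; NRS70 1 × 10^6 CFU/mL, 0.1 mL im right thigh); compound given with piperacillin 12 mg/kg plus tazobactam 1.5 mg/kg, sc in 10% DMSO/90% water every 8 h ×3 from 1 h; thigh CFU at 24 h; n = 8; mean ± SEM, ANOVA/Tukey.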

The subject of data set [18] is Staphylococcus aureus. As to the kind of experiment: Potentiation of piperacillin and tazobactam-induced bactericidal activity against methicillin resistant Staphylococcus aureus NRS70 infected in ICR mouse model of neutropenic thigh infection assessed as log reduction in bacterial count in thigh at 40 mg/kg, sc administered at 8 hrs interval for 3 times starting from 1 hr post infection and measured 24 hrs post infection. Type of data set: functional. In a few lines: as §6

On to `N#Cc1ccc(/C=C/c2nc3ccccc3c(=O)n2-c2cc(C(=O)O)ccc2F)cc1`, for which the MIC worked out at 2 µg/mL with Staphylococcus aureus [1]; 0.5 µg/mL (≈ 1.22 µM) in the data set on Staphylococcus aureus [2]; 0.25 µg/mL (≈ 0.608 µM) in data set [4]; 4 µg/mL (≈ 9.72 µM) in data set [5]; 8 µg/mL (≈ 19.4 µM) against Streptococcus pneumoniae; 128 µg/mL (≈ 311 µM) against Clostridioides difficile. Moreover, the MIC against Bacillus cereus, in the data set with Bacillus licheniformis and against Enterococcus faecalis was greater than 128 µg/mL each time. In addition, in the data set on HeLa, the concentration for half-maximal inhibition (IC50) stood at 62 µg/mL (≈ 151 µM). Further, the selectivity ratio result in the data set on Staphylococcus aureus [3] is “<=4”; in data set [6], 124. The “beta t1/2” value in [7] amounted to 13.7 h. In [8], this molecule showed a distribution volume (Vd) of 0.19 L/kg. In addition, the AUC(0-inf) in data set [9] is 16800 ng·h/mL. In addition, the half-life in data set [10] is 672 min. The molecule also registered a F in data set [11] of 65%. The molecule also returned a CL in [12] of less than 10%. Also, in [13], the “T>MIC” value is 4 h. In addition, the MBC with Staphylococcus aureus [14] is greater than 128 µg/mL. For the same molecule, the “log(activity)” value worked out at 0.47 in the data set on Staphylococcus aureus [15], 0.78 with Staphylococcus aureus [16], 0.75 in the data set with Staphylococcus aureus [17] and 1.33 in the data set with Staphylococcus aureus [18].
